For experiment [1], the species on record is Mus musculus. In words: Percent MPE was evaluated in mouse tail withdrawal assay. Format: functional. The gist of the method: (§1)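 Mice, tail withdrawal test in 50 °C water. Ethers dissolved in sterile water containing 16% MeOH and 1% HCl and injected sc. ED50 in mg/kg and % MPE reported; means ± SEM from 6 animals.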
Experiment [2] has as its system Mus musculus. The experiment is described as follows: Comparison of the antinociceptive agonist/antagonist profile of activity by hot plate test.(sc administration).
Experiment [3] deals with Mus musculus. The experiment is described as follows: Comparison of the antinociceptive agonist/antagonist profile of activity by Tail Flick vs morphine test.(sc administration) inactive up to 30 mg/kg. It is filed as functional, organism-based. Also noted: dose 30 mg/kg.
The species named for experiment [4] is Mus musculus. The experiment is described as follows: Antinociceptive potency determined by mouse tail withdrawal assay. Format: functional. The method, boiled down:
as §1

The test system of experiment [5] is Mus musculus. In words: Comparison of the antinociceptive agonist/antagonist profile of activity by Tail Flick vs morphine test.(sc administration). It is filed as functional.
The subject of experiment [6] is Mus musculus. The experiment is described as follows: Comparison of the antinociceptive agonist/antagonist profile of activity by hot plate test.(sc administration); inactive up to 20 mg/Kg. It is filed as functional, organism-based. The gist of the method: (§2)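 Mice, phenylquinone abdominal stretch, hot plate or tail flick tests. Compounds given sc in distilled water, 5% aqueous DMSO or 5% hydroxypropyl-β-cyclodextrin.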

In experiment [7] the test system is Mus musculus. In words: Comparison of the antinociceptive agonist/antagonist profile of activity by tail flick test (sc administration); inactive up to 30 mg/kg. On the set-up: dose 30 mg/kg. Format: functional, organism-based. The method, boiled down:
as §2
For orientation: In hot-plate and tail-flick tests a longer latency is read as antinociception.

For experiment [8], the system named is Mus musculus. In words: Comparison of the antinociceptive agonist/antagonist profile of activity by Phenylquinone-abdominal stretch test.(sc administration). It is filed as functional. The gist of the method:
as §2

For experiment [9], the species on record is Mus musculus. In words: Antagonist selectivity after a 24-h pretreatment period, in the mouse abdominal stretch assay using Bremazocine as the agonist. It is filed as functional, Abdomen. The gist of the method:
(§3)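 Mice, acetic acid abdominal stretch assay. Ether 32 mg/kg sc given 24 h beforehand (vehicle sterile water with 16% MeOH and 1% HCl). Agonist (morphine 3.2 mg/kg, BW373U86 10 mg/kg, or bremazocine) given sc 15 min before ip acetic acid. Read-out is % antagonism of the agonist effect.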

For experiment [10], the target named is Delta-type opioid receptor (Rattus norvegicus, UniProt P33533). In words: In vitro binding affinity against Opioid receptor delta 1 (DPDPE) in rat brain homogenates. It is filed as tissue-based. The gist of the method:
(§4)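 Crude membranes from brain minus cerebellum, homogenized in 50 mM Tris, pH 7.4. Radioligands [3H]DAMGO 2 nM (μ), [3H]DPDPE 1.8 nM (δ), [3H]U69,593 1.1 nM (κ). Nonspecific binding defined with 10 μM naloxone. Compounds from DMSO stock; final DMSO ≤0.1%.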

The subject of experiment [11] is Mus musculus. In words: Antagonism of morphine antinociceptive ED50 by the compound. Onset and Duration of morphine antagonist action in the mouse tail flick assay at a Pretreatment time of 36 hours.(sc administration). Format: functional. The method, boiled down:
(§5)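 Mice, tail flick test. Ether given sc (vehicle: distilled water, 5% aqueous DMSO or 5% hydroxypropyl-β-cyclodextrin), then morphine; pretreatment intervals from the standard 30 min up to 72 h. Antagonism taken as the shift in morphine antinociceptive ED50.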

For another experiment, the target named is Mu-type opioid receptor (Rattus norvegicus, UniProt P33535). The experiment is described as follows: In vitro binding affinity against Opioid receptor mu 1 (DAMGO) opioid receptor in rat brain homogenates. Format: tissue-based. The method, boiled down:
as §4

Experiment [12] has as its system Mus musculus. In words: Comparison of the antinociceptive agonist/antagonist profile of activity byhot plate test (sc administration); inactive up to 20 mg/kg. Format: functional, organism-based. On the set-up: dose 20 mg/kg. The gist of the method: as §2
Experiment [13] has as its system Mus musculus. In words: Antagonism of morphine antinociceptive ED50 by the compound. Onset and Duration of morphine antagonist action in the mouse tail flick assay at a Pretreatment time of 6 hours.(sc administration). It is filed as functional. The gist of the method: as §5
The test system of experiment [14] is Mus musculus. The experiment is described as follows: Antagonism of morphine antinociceptive ED50 by the compound. Onset and Duration of morphine antagonist action in the mouse tail flick assay at a Pretreatment time of 72 hours.(sc administration). It is filed as functional. The method, boiled down:
as §5

Experiment [15] deals with Mus musculus. The experiment is described as follows: Antagonist selectivity after a 24-h pretreatment period, in the mouse abdominal stretch assay using BW373U86 (10 mg/kg) as the agonist. Format: functional, Abdomen. The gist of the method: as §3
Experiment [16] has as its system Mus musculus. The experiment is described as follows: Antagonist selectivity after a 24-h pretreatment period, in the mouse abdominal stretch assay using morphine (3.2 mg/kg) as the agonist. Format: functional, Abdomen. The method, boiled down: as §3
Experiment [17] has as its target Kappa-type opioid receptor (Rattus norvegicus, UniProt P34975). The experiment is described as follows: In vitro binding affinity against Opioid receptor kappa 1 in rat brain homogenates. It is filed as tissue-based. The method, boiled down:
as §4

Experiment [18] deals with Mus musculus. In words: Comparison of the antinociceptive agonist/antagonist profile of activity by Tail Flick vs morphine test (sc administration); inactive up to 30 mg/kg. Format: functional, organism-based. On the set-up: dose 30 mg/kg.
The test system of experiment [19] is Mus musculus. In words: Antagonism of morphine antinociceptive ED50 by the compound. Onset and Duration of morphine antagonist action in the mouse tail flick assay at a Pretreatment time of 2 hr. (30 mg/kg sc administration). Format: functional. The gist of the method: as §5
Experiment [20] concerns Mus musculus. The experiment is described as follows: Antagonism of morphine antinociceptive ED50 by the compound. Onset and Duration of morphine antagonist action in the mouse tail flick assay at a Pretreatment time of 24 hours.(sc administration). Format: functional. The method, boiled down: as §5
Experiment [21] deals with Mus musculus. The experiment is described as follows: Effect of antagonist (Naltrindole, 10 mg/kg for a pretreatment time of 15 min)on the inhibition of acetic acid-induced abdominal stretches by the compound (10 mg/kg sc). It is filed as functional, Abdomen. The method, boiled down: (§6)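 Mice, acetic acid abdominal stretch assay (stretches induced by ip acetic acid). Ether 10 mg/kg sc, given after a selective antagonist: β-FNA 32 mg/kg at 24 h, naltrindole 10 mg/kg at 15 min, or nor-BNI 32 mg/kg at 24 h beforehand. Read-out is % antagonism.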

Experiment [22] has as its system Mus musculus. In words: Comparison of the antinociceptive agonist/antagonist profile of activity byhot plate test.(sc administration). Format: functional. The gist of the method:
as §2

Experiment [23] has as its system Mus musculus. In words: Comparison of the antinociceptive agonist/antagonist profile of activity by tail flick test.(sc administration). Format: functional. The gist of the method: as §2
Experiment [24] concerns Mus musculus. In words: Effect of antagonist (beta-FNA, 32 mg/kg for a pretreatment time of 24 h) on the inhibition of acetic acid-induced abdominal stretches by the compound (10 mg/kg sc). It is filed as functional, Abdomen. The gist of the method:
as §6

Experiment [25] deals with Mus musculus. The experiment is described as follows: Effect of antagonist (Nor-BNI, 32 mg/kg for a pretreatment time of 24 h) on the inhibition of acetic acid-induced abdominal stretches by the compound (10 mg/kg sc). Format: functional, Abdomen. The gist of the method:
as §6

Experiment [26] relates to Mus musculus. The experiment is described as follows: Comparison of the antinociceptive agonist/antagonist profile of activity by Tail Flick vs morphine test.(Inactive up to 30 mg/kg; sc administration). Also noted: dose 30 mg/kg. Format: functional, organism-based.
The subject of experiment [27] is Mus musculus. The experiment is described as follows: Percent MPE was evaluated in mouse tail withdrawal assay at 32 mg/kg. Format: functional. The gist of the method: as §1

pKi: −log10 of the molar value. Activity calls are given as the source filed them. The calls are words filed in the database; no cut-off is given here.

Kappa-type opioid receptor, sequence (P34975 whole entry): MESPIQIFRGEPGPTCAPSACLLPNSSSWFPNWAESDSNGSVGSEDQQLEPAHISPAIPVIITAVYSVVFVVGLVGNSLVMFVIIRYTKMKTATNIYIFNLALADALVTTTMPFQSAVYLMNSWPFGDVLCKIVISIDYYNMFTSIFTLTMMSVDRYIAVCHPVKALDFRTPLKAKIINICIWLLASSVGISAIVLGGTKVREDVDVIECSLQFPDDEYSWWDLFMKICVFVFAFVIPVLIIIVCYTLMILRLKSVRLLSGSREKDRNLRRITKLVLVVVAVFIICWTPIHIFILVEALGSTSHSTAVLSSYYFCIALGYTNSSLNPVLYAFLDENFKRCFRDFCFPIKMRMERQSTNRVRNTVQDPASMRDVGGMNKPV
Delta-type opioid receptor, sequence (P33533 whole entry): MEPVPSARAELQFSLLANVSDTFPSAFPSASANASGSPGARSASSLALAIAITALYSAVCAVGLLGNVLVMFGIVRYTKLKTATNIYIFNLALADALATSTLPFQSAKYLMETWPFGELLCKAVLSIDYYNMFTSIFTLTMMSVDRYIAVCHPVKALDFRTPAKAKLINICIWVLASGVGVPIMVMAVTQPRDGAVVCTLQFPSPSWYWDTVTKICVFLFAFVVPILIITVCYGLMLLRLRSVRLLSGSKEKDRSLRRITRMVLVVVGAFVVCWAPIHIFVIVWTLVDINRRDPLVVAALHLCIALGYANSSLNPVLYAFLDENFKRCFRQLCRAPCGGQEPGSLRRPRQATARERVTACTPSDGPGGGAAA
Mu-type opioid receptor, sequence (P33535 whole entry): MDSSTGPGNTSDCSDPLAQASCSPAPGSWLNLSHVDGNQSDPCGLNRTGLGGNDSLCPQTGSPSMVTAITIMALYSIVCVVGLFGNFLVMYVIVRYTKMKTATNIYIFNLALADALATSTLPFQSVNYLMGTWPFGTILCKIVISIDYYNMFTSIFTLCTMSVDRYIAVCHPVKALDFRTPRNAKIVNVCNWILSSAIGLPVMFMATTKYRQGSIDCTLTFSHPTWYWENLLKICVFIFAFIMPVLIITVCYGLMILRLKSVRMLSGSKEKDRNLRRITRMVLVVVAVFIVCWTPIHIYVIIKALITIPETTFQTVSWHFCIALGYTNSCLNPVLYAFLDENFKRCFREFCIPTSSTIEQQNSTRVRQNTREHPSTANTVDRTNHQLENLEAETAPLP

In the case of `CN1CC[C@]23c4c5ccc(O)c4O[C@H]2[C@@H](O)C=C[C@H]3[C@H]1C5` [MORPHINE], in the experiment filed under Mus musculus [1], the MPE worked out at 100%. The 50% effective dose (ED50) (in general, the dose that gives a 50% effect, or the effect in half of the subjects) with Mus musculus [2] was determined as 0.9 mg/kg; in the experiment filed under Mus musculus [4], 17.9 mg/kg. Also, in the experiment with Mus musculus [3], the ED50 entry is “inactive”.
For the compound `COc1ccc2c3c1O[C@H]1C(=O)CC[C@@]4(NC(=O)/C=C/c5ccc(Cl)cc5)[C@@H](C2)N(CC2CC2)CC[C@]314`, the ED50 in the experiment on Mus musculus [5] worked out at 6 mg/kg; with Mus musculus [8], 0.2 mg/kg. For the same compound, the ED50 result with Mus musculus [6] and with Mus musculus [7] was “inactive” throughout.
Regarding `O=C(/C=C/c1ccc(Cl)cc1)N[C@@]12CCC(=O)[C@@H]3Oc4c(OCC5CC5)ccc5c4[C@@]31CCN(CC1CC1)[C@@H]2C5`, the Antagonism in the experiment filed under Mus musculus [9] worked out at 19%; in the experiment with Mus musculus [15], 0%; in the experiment on Mus musculus [16], 100%; in the experiment on Mus musculus [19], 57%. For the same compound, the pKi (commonly −log10 of the Ki, conventionally taken in molar units) in experiment [10] was 7.25; on Mu-type opioid receptor it was 8.12; in experiment [17], 6.88. Further, the AD50 turned out to be 6.82 mg/kg with Mus musculus [11], 0.97 mg/kg in the experiment with Mus musculus [13], 11.39 mg/kg in the experiment with Mus musculus [14] and 3.41 mg/kg with Mus musculus [20]. The ED50 result in the experiment with Mus musculus [12], with Mus musculus [7] and in the experiment on Mus musculus [18] was “inactive” throughout. Moreover, in the experiment with Mus musculus [8], it took a dose of 6.7 mg/kg to reach the 50% effect level (ED50).
Consider `N#CCOc1ccc2c3c1O[C@H]1C(=O)CC[C@@]4(NC(=O)/C=C/c5ccc(Cl)cc5)[C@@H](C2)N(CC2CC2)CC[C@]314`, for which the results for the pKi (in experiment [10]; on Mu-type opioid receptor; in [17]) were 7.05, 7.91 and 7.74, respectively. Besides, the MPE in the experiment filed under Mus musculus [1] is listed as 78%. In the experiment filed under Mus musculus [4], this compound gave an ED50 of 20.8 mg/kg.
Regarding `C#CCOc1ccc2c3c1O[C@H]1C(=O)CC[C@@]4(NC(=O)/C=C/c5ccc(Cl)cc5)[C@@H](C2)N(CC2CC2)CC[C@]314`, the Antagonism in the experiment with Mus musculus [21] was found to be 3.9%; in the experiment filed under Mus musculus [9] it was 7%; with Mus musculus [14], 36%; in the experiment with Mus musculus [15], 38%; with Mus musculus [16], 96%; with Mus musculus [24] it was 100%. Moreover, the Antagonism turned out to be 4.8% with Mus musculus [25] and 17% in the experiment on Mus musculus [19]. Also, the values for the negative-log Ki (pKi) (in experiment [10]; on Mu-type opioid receptor; in experiment [17]) were 7.67, 8.80 and 7.72, respectively. For the same compound, the AD50 in the experiment on Mus musculus [11] amounted to 3.02 mg/kg; in the experiment on Mus musculus [13], 14.11 mg/kg; in the experiment with Mus musculus [20], 4.06 mg/kg. Besides, the median effective dose (ED50) in the experiment on Mus musculus [22] is 0.3 mg/kg; in the experiment on Mus musculus [23], 1.2 mg/kg; in the experiment with Mus musculus [8], 0.3 mg/kg; in the experiment filed under Mus musculus [4] it was 6.3 mg/kg. The same compound displayed an MPE in the experiment listed under Mus musculus [1] of 100%. The ED50 result in the experiment with Mus musculus [26] was “inactive”.
On to `COC(=O)COc1ccc2c3c1O[C@H]1C(=O)CC[C@@]4(NC(=O)/C=C/c5ccc(Cl)cc5)[C@@H](C2)N(CC2CC2)CC[C@]314`, for which the pKi in experiment [10] was 7.61; at Mu-type opioid receptor, 8.12; in experiment [17], 7.02.
For `C=CCOc1ccc2c3c1O[C@H]1C(=O)CC[C@@]4(NC(=O)/C=C/c5ccc(Cl)cc5)[C@@H](C2)N(CC2CC2)CC[C@]314`, the pKi was 7.18 in experiment [10], 8.05 on Mu-type opioid receptor and 7.75 in [17]. The same compound displayed an MPE in the experiment filed under Mus musculus [1] of 100%. In the experiment listed under Mus musculus [4], this compound showed an ED50 of 11.1 mg/kg.
`CC(C)Oc1ccc2c3c1O[C@H]1C(=O)CC[C@@]4(NC(=O)/C=C/c5ccc(Cl)cc5)[C@@H](C2)N(CC2CC2)CC[C@]314`: the negative-log Ki (pKi) is 7.02 in [10], 7.22 at Mu-type opioid receptor and 7.83 in experiment [17].
The matching figures for `O=C(/C=C/c1ccc(Cl)cc1)N[C@@]12CCC(=O)[C@@H]3Oc4c(O)ccc5c4[C@@]31CCN(CC1CC1)[C@@H]2C5` [CLOCINNAMOX]: 7.90, 8.05 and 8.27.
`CCCOc1ccc2c3c1O[C@H]1C(=O)CC[C@@]4(NC(=O)/C=C/c5ccc(Cl)cc5)[C@@H](C2)N(CC2CC2)CC[C@]314`: in the experiment with Mus musculus [27], the MPE was found to be 35%. The pKi is 7.08 in experiment [10], 7.61 at Mu-type opioid receptor and 7.72 in [17].

For the origin of these results see ChEMBL document CHEMBL1131084, “3-Alkyl ethers of clocinnamox: delayed long-term mu-antagonists with variable mu efficacy” (J Med Chem, 1998).
